According to ChEMBL document CHEMBL4145672, “Structural Characterization of Terpenoids from Abies holophylla Using Computational and Statistical Methods and Their Biological Activities” (J Nat Prod, 2018):

Experiments:
A549 = experiment: Cytotoxicity against human A549 cells assessed as cell growth inhibition measured after 48 hrs by sulforhodamine B assay; format: functional, cell-based; settings: A549, 48 h
Method in brief: (§1)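 The SRB assay was run on ATCC-derived human tumor lines maintained at the Korea Research Institute of Chemical Technology. Read-out was cell growth. IC50 is the concentration giving 50% growth inhibition. Cisplatin served as positive control.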

SK-OV-3 = experiment: Cytotoxicity against human SKOV3 cells assessed as cell growth inhibition measured after 48 hrs by sulforhodamine B assay; format: functional, cell-based; settings: SK-OV-3, 48 h; method in brief: as §1
SK-MEL-2 = experiment: Cytotoxicity against human SK-MEL-2 cells assessed as cell growth inhibition measured after 48 hrs by sulforhodamine B assay; format: functional, cell-based; settings: SK-MEL-2, 48 h; method in brief: as §1
HCT-15 = experiment: Cytotoxicity against human HCT15 cells assessed as cell growth inhibition measured after 48 hrs by sulforhodamine B assay; format: functional, cell-based; settings: HCT-15, 48 h; method in brief: as §1
BV-2 = experiment: Antiinflammatory activity in mouse BV2 cells assessed as inhibition of LPS-induced nitric oxide production measured after 24 hrs by Griess assay; format: functional, cell-based; settings: BV-2, 24 h
Method in brief: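 Murine microglial BV2 cells were seeded at 4 × 10^4 cells/well and exposed to a range of compound concentrations. LPS (100 ng/mL) was added and cells were incubated 24 h. Nitrite in the medium was reacted 10 min with Griess reagent (0.1% N-1-naphthylethylenediamine dihydrochloride, 1% sulfanilamide in 5% phosphoric acid), read at 570 nm and quantified against a sodium nitrite standard curve. IC50 values are reported.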

[1] = Cytotoxicity against mouse BV2 cells assessed as cell viability at 20 uM measured after 24 hrs by MTT assay relative to control; format: cell-based, BV-2; settings: read-out: Activity
Method in brief: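 BV2 cells under the NO assay conditions (LPS 100 ng/mL, 24 h) were given 20 μM of each compound, with some data collected at 5 μM. Viability was measured by MTT and expressed as percent. Values are means ± SD of three independent experiments.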

C6 [2] = experiment: Neuroprotective activity in rat C6 cells assessed as induction of nerve growth factor secretion at 20 uM measured after 24 hrs by ELISA relative to control; format: functional
Method in brief: (§2)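 Rat C6 glioma cells were seeded at 1 × 10^5 cells/well. After 24 h they were switched to serum-free DMEM and treated with compound (20 μM, some at 5 μM) for 24 h. NGF secreted into the conditioned medium was quantified by ELISA and expressed as percent of untreated control (100%). Values are means ± SD of three independent experiments.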

[3] = Cytotoxicity against rat C6 cells assessed as cell viability at 20 uM measured after 24 hrs by MTT assay relative to control; format: cell-based; settings: read-out: Activity
Method in brief: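 Rat C6 glioma cells were seeded at 1 × 10^5 cells/well. After 24 h they were switched to serum-free DMEM containing 20 μM compound for another 24 h. Viability was determined by MTT as percent of untreated control, some data at 5 μM. Values are means ± SD of three independent experiments.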

[4] = Cytotoxicity against mouse BV2 cells assessed as cell viability at 5 uM measured after 24 hrs by MTT assay relative to control; format: cell-based, BV-2; settings: read-out: Activity
Method in brief: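 BV2 murine microglia were seeded at 4 × 10^4 cells/well, exposed to compound (5 μM here), and stimulated with LPS 100 ng/mL for 24 h. Viability was read by MTT and expressed as % of control. Values are means ± SD of three independent experiments.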

C6 [5] = experiment: Neuroprotective activity in rat C6 cells assessed as induction of nerve growth factor secretion at 5 uM measured after 24 hrs by ELISA relative to control; format: functional; method in brief: as §2
[6] = Cytotoxicity against rat C6 cells assessed as cell viability at 5 uM measured after 24 hrs by MTT assay relative to control; format: cell-based; settings: read-out: Activity
Method in brief: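 C6 glioma cells were seeded at 1 × 10^5 cells/well, grown 24 h, then switched to serum-free DMEM with compound (5 μM here) for another 24 h. Viability was read by MTT as % of untreated cells. Values are means ± SD of three independent experiments.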

Row | SMILES | IC50 (BV-2) [µM] | IC50 (A549) [µM] | IC50 (SK-OV-3) [µM] | IC50 (SK-MEL-2) [µM] | IC50 (HCT-15) [µM] | viability at 24 h, 20 µM [1] [%] | Activity (C6 [2]) [%] | viability at 24 h, 20 µM [3] [%] | viability at 24 h, 5 µM [4] [%] | Activity (C6 [5]) [%] | viability at 24 h, 5 µM [6] [%]
1 | C=C(C)[C@@H]1C=CC2=C3CC[C@@](C)([C@H](C)CC(=O)C[C@@H](C)C(=O)O)[C@]3(C)CC[C@H]2[C@@]1(C)CCC(=O)O | – | – | – | – | – | – | 146.1 | 110 | – | – | –
2 | C=C(CC(=O)C[C@@H](C)[C@]1(C)CCC(=C)[C@]12CC[C@@H]1C2=CC[C@@H](C(=C)C)[C@]1(C)CCC(=O)O)C(=O)O | – | – | – | – | – | – | 173.3 | 112 | – | – | –
3 | C/C(=C\CC[C@@H](C)[C@H]1CC[C@@]2(C)[C@@H]3CC[C@H]4C(C)(C)[C@@H](O)CC[C@@]45C[C@@]35CC[C@]12C)C(=O)O [MANGIFEROLIC ACID] | 12.8 | – | – | – | – | 35.2 | 128.6 | 79.3 | – | – | –
4 | C/C(=C\C(=O)C[C@@H](C)[C@H]1CC[C@@]2(C)C3=CC[C@H]4C(C)(C)C(=O)CC[C@]4(C)[C@@H]3CC[C@]12C)C(=O)O | 10.5 | 8.7 | 7.7 | 3.2 | > 10 | 19.4 | 153.9 | 62.2 | – | – | –
5 | CC1(C)O[C@H]2C[C@H]3C(=C[C@]21O)CC[C@@H]1[C@]3(C)CCC[C@@]1(C)C(=O)O | – | – | – | – | – | – | 136.9 | 99 | – | – | –
6 | CC1=CC(O)(C[C@@H](C)[C@]2(C)CC=C3C4=CC[C@H]5C(C)(C)[C@H](O)CC[C@]5(C)[C@@H]4CC[C@]32C)OC1=O (stereo not given in full) | 4 | > 10 | > 10 | 4.2 | > 10 | 9.7 | 121.7 | 56.7 | 154 | 158.1 | 108
7 | C/C(=C\CC[C@@H](C)[C@H]1CC[C@@]2(C)[C@@H]3CC[C@H]4C(C)(C)C(=O)CC[C@@]45C[C@@]35CC[C@]12C)C(=O)O [MANGIFERONIC ACID] | 9 | – | – | – | – | 21 | – | – | – | – | –
8 | C/C(=C\CO)[C@H](O)C[C@@H]1[C@@]2(C)CCCC(C)(C)[C@@H]2CC[C@@]1(C)O | – | – | – | – | – | – | 127.9 | 104 | – | – | –
9 | C[C@@H]1C[C@]2(C[C@@H](C)[C@]3(CC[C@@]4(C)[C@@H]5CC[C@H]6C(C)(C)[C@H](O)CC[C@@]67C[C@@]57CC[C@@]43C)O2)OC1=O | – | > 10 | > 10 | 8.5 | > 10 | – | 149.3 | 107 | – | – | –
10 | CNC(=N)NCCC[C@H](N)C(=O)O [TILARGININE] | – | – | – | – | – | 105 | – | – | – | – | –
11 | CCCCC/C=C/C(=O)CCc1ccc(O)c(OC)c1 [SHOGAOL] | – | – | – | – | – | – | 158.2 | 110 | – | – | –

Further lines, with some results ahead:

Row | IC50 (BV-2) [µM] | SMILES | IC50 (A549) [µM] | IC50 (SK-OV-3) [µM] | IC50 (SK-MEL-2) [µM] | IC50 (HCT-15) [µM] | viability at 24 h, 20 µM [1] [%] | Activity (C6 [2]) [%] | viability at 24 h, 20 µM [3] [%] | viability at 24 h, 5 µM [4] [%] | Activity (C6 [5]) [%] | viability at 24 h, 5 µM [6] [%]
12 | 17.3 | C=C(C)[C@@H]1CC=C2[C@@H](CC[C@]3(C)[C@@H]([C@H](C)C[C@@H]4C[C@@H](C)C(=O)O4)CC[C@@]23C)[C@@]1(C)CCC(=O)OC | > 10 | > 10 | 5.5 | 8.1 | 123 | – | – | – | – | –
13 | 9.8 | CC(=O)/C=C/C1[C@](C)(O)CC[C@H]2C(C)(C)CCC[C@]12C (stereo not given in full) | – | – | – | – | 114 | – | – | – | – | –
14 | 10.3 | C/C(=C\C(=O)C[C@@H](C)[C@@H]1CC=C2C3=CC[C@H]4C(C)(C)[C@H](O)CC[C@]4(C)[C@@H]3CC[C@]21C)C(=O)O | > 10 | > 10 | 7.2 | > 10 | 9.9 | 156 | 85.7 | – | – | –
15 | 10.2 | CC1=CC(O)(C[C@@H](C)[C@H]2CC[C@@]3(C)C4=CC[C@H]5C(C)(C)C(=O)CC[C@]5(C)[C@@H]4CC[C@]23C)OC1=O (stereo not given in full) | 9.4 | > 10 | 4.1 | > 10 | 15.9 | – | – | – | – | –
16 | 25 | C=C[C@@]1(C)O[C@]2(C)CC[C@H]3C(C)(C)CCC[C@]3(C)[C@H]2C[C@H]1O | – | – | – | – | 112 | – | – | – | – | –
17 | 42.2 | C=C[C@@](C)(O)[C@H]1C[C@@H]2[C@@]3(C)CCCC(C)(C)[C@@H]3CC[C@@]2(C)O1 | – | – | – | – | 118 | – | – | – | – | –
18 | 29.8 | C/C(=C\[C@H](O)C[C@@H](C)[C@H]1CC[C@@]2(C)C3=CC[C@H]4C(C)(C)C(=O)CC[C@]4(C)[C@@H]3CC[C@]12C)C(=O)O | > 10 | > 10 | 8.8 | > 10 | 125 | 140.9 | 111 | – | – | –
19 | 19.1 | C=C(C)[C@@H]1CC=C2[C@@H](CC[C@]23C(=C)CC[C@@]3(C)[C@H](C)CC(=O)/C=C(\C)C(=O)O)[C@@]1(C)CCC(=O)O | – | – | – | – | 136 | 195.1 | 104 | – | – | –
20 | 15 | C=C(CC(=O)C[C@@H](C)[C@H]1CC[C@@]2(C)C3=CC[C@H]4C(C)(C)C(=O)CC[C@]4(C)[C@@H]3CC[C@]12C)C(=O)O | – | – | – | – | 125 | 178.9 | 98.5 | – | – | –
21 | 18.1 | C[C@]12CCC[C@@](C)(C(=O)O)[C@@H]1CCC1=CC(=O)CC[C@@H]12 | – | – | – | – | 124 | – | – | – | – | –
22 | 19.5 | C/C(=C\CO)[C@@H](O)C[C@@H]1[C@@]2(C)CCCC(C)(C)[C@@H]2CC[C@@]1(C)O | – | – | – | – | 122 | 125.7 | 99.8 | – | – | –
23 | 13.6 | C=C[C@@]1(C)C=C2CC[C@@H]3[C@](C)(CCC[C@@]3(C)C(=O)O)[C@H]2CC1 [PIMARIC ACID] | – | – | – | – | 117 | – | – | – | – | –
24 | 20.3 | CC1(C)CCC[C@]2(C)[C@H]3CC(=O)O[C@]3(C)CC[C@@H]12 | – | – | – | – | 131 | – | – | – | – | –
25 | 39.7 | C=C(C)[C@@H]1CC=C2[C@@H](CC=C3[C@@]2(C)CC[C@@]3(C)[C@H](C)C[C@@H]2C[C@@H](C)C(=O)O2)[C@@]1(C)CCC(=O)OC | 2.4 | 6.2 | 1.7 | 2.3 | 86.8 | – | – | – | – | –
